Reference: PMC5472370 (ACS Omega, 2017)

Experiments:
BACE1 D32N mutant = BACE1 D32N mutant (Homo sapiens, UniProt P56817, D93N); experiment: SPR binding to BACE1 D32N mutant; conditions: BACE1 D32N catalytic-site mutant
In short: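 Catalytic-site D32N ectodomain (residues −16 to 393, C-terminal His- plus StrepII-tag), expressed in and purified from E. coli. Amine-coupled to a CM7 chip and run under conditions similar to wild type: 25 °C, 30 s injections at 30 µL/min, DMSO solvent correction. Concentration series 0.03, 0.06, 0.13, 0.25 and 0.50 mM.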

mature BACE1 ectodomain [1] = biological target: T1, mature BACE1 ectodomain (Homo sapiens, UniProt P56817); experiment: WaterLOGSY ligand-observed NMR binding; conditions: 30-fold excess of ligand, performed once
T1 sequence (P56817 46-454 limits assumed): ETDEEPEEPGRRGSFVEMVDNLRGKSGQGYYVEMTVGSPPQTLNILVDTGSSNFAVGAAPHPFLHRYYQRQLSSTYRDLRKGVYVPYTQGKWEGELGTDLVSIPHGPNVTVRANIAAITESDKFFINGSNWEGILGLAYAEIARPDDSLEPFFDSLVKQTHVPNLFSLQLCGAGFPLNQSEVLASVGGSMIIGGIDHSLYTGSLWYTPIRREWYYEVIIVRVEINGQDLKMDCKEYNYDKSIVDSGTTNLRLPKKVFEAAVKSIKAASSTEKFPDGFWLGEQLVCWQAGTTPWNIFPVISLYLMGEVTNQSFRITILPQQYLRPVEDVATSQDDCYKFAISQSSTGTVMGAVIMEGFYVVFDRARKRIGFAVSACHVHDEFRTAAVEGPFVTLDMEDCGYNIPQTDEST
In short: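 Ligand-observed NMR on 5 µM mature ectodomain with 0.15 mM ligand (1:30 protein/ligand, ligand from 100 mM DMSO-d6 stock) and D2O added. Recorded at 27 °C on a 600 MHz spectrometer with cryoprobe. Both 1D 1H and WaterLOGSY spectra acquired: 32K points, 14 ppm sweep width, 128 scans. Run at physiological pH, then repeated at acidic pH.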

mature BACE1 ectodomain [2] = biological target: T1, mature BACE1 ectodomain; experiment: SPR competition with OM99-2; conditions: binding before and after OM99-2 injection, pH 4.5
In short: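 Run at pH 4.5 on immobilized wild-type ectodomain: 10 mM NaOAc, 150 mM NaCl, 0.05% Tween 20, 5% DMSO, 25 °C. Fragments injected before and after an injection of the peptide inhibitor OM99-2; binding responses compared. Concentration series 0.03, 0.06, 0.13, 0.25 and 0.50 mM.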

mature BACE1 ectodomain [3] = biological target: T1, mature BACE1 ectodomain; experiment: SPR binding to immobilized WT BACE1
In short: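 Mature ectodomain and a neutravidin reference were amine-coupled on CM7 chips; runs at 25 °C. Running buffers: HBS-N pH 7.4, or 10 mM NaOAc pH 4.5 with 150 mM NaCl; both with 0.05% Tween 20 and 5% DMSO. Injections 30 s at 30 µL/min, with DMSO correction over 2.5–6.5%. Screened at 0.25 mM in duplicate (forward and reverse order) against BACE1, neutravidin and a blank spot. Top 10% retested over 0.03–0.500 mM (8 points, 1.5-fold).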

Sequence of BACE1 D32N mutant (P56817 46-454 D93N): as the sequence (P56817 46-454 limits assumed) above, with D48N counted along it

SPR D32N binding (BACE1 D32N mutant) | WaterLOGSY signal at pH 4.5 (mature BACE1 ectodomain [1]; pH 4.5) | SPR OM99-2 competition (mature BACE1 ectodomain [2]) | SPR binding to WT BACE1 (mature BACE1 ectodomain) (mature BACE1 ectodomain [3]; pH not stated) | SMILES | WaterLOGSY signal at pH 7.5 (mature BACE1 ectodomain [1]) | SPR binding at pH 4.5 (mature BACE1 ectodomain [3]; WT BACE1, pH 4.5)
lost binding | strong positive | drastically reduced | bound strongly | CC1(c2ccccc2)COCC(N)=N1 (centres unmarked) [Compound 14, 5-Methyl-5-phenyl-2,6-dihydro-1,4-oxazin-3-amine] |  | 
bound |  | reduced binding |  | CN(C)c1nc(N2CCCC2)nc2ccccc12 [Compound 12, N,N-Dimethyl-2-pyrrolidin-1-yl-quinazolin-4-amine] | clear positive | 

SMILES | SPR D32N binding (BACE1 D32N mutant) | WaterLOGSY signal at pH 4.5 (mature BACE1 ectodomain [1]; pH 4.5) | SPR OM99-2 competition (mature BACE1 ectodomain [2]) | SPR binding to WT BACE1 (mature BACE1 ectodomain) (mature BACE1 ectodomain [3]; pH not stated) | WaterLOGSY signal at pH 7.5 (mature BACE1 ectodomain [1]) | SPR binding at pH 4.5 (mature BACE1 ectodomain [3]; WT BACE1, pH 4.5)
Brc1cc2c(N3CCNCC3)nccn2c1 [Compound 10, 7-Bromo-1-piperazin-1-yl-pyrrolo[1,2-a]pyrazine] | bound |  | bound |  | clear positive | nonspecific binding
